Bioassay records (PubChem BioAssay)
SKKanGAS inh: SKKanGAS growth inhibition; S. pyogenes SKKanGAS, kanamycin growth, BacTiter-Glo, 6 h; inhibition, % at 7.5 µM; actives 1.3% (n = 300,000); AID 1662;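 active = mean replicate score, as percent of positive control median, at least 50; inconclusive = mean below 50 but one replicate at or above 50; inactive = mean and every replicate below 50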;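 note: strain carries kanamycin resistance gene driven by streptokinase promoter and grows in 40 µg/ml kanamycin; loss of luminescence reflects streptokinase promoter inhibition or plain growth inhibition; 0% = median of DMSO wells and 100% = positive control at its reference dose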
sPLA2-III inh: Blocks human group III sPLA2 activity; Q9NZ20; QFRET BODIPY PC-A2 liposome hydrolysis, fluorescence; inhibition, % at 12.2 µM; actives 0.56% (n = 370,000); AID 743126;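 active = inhibition above mean plus 3 SD of compounds lying within the high and low control bounds, cut at about 19% in these data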;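 note: 0% = median of test compound wells and 100% = no enzyme DMSO wells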
ASAP1 inh: inhibitors of human ASAP1 ArfGAP activity; Q9ULH1; ASAP1-stimulated ARF1 GTP hydrolysis, GDP FP detection; inhibition, % at 16.5 µM; actives 0.19% (n = 360,000); in the data active = inhibition above about 25%;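 note: 0% = vehicle with enzyme and substrate and 100% = no enzyme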
Target sequence (Q9ULH1 325-724 limits assumed): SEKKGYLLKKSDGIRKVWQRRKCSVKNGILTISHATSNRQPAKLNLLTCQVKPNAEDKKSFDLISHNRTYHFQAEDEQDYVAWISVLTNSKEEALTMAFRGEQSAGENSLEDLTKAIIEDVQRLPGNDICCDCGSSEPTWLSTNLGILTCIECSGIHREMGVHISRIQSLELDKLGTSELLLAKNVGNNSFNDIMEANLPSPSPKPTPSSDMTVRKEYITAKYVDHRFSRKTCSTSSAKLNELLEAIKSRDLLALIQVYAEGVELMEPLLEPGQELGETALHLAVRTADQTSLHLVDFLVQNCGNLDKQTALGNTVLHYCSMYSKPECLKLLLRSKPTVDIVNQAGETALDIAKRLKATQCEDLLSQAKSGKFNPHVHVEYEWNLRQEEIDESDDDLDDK
Calb FLC: affects C. albicans growth with fluconazole; C. albicans CaCi-2 (fluconazole-resistant clinical isolate) + fluconazole, Alamar Blue growth, 48 h; growth inhibition, % (no concentration beside the values); actives 0.57% (n = 300,000); AID 1979;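 active = growth inhibition above about 58% in most replicates, limit read from the data, passing the limit was not always enough; inconclusive = exactly half the replicates above a set limit; inactive = most replicates below a set limit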;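 note: all wells also contain fluconazole at 8 µg/ml as a sub-toxic cotreatment; 0% = median of DMSO wells and 100% = median of geldanamycin control wells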
ARFGAP1 inhibitor: inhibitors of rat ARFGAP1; Q62848; Arfgap1-stimulated ARF1 GTP hydrolysis, GDP FP detection; inhibition, % at 16.5 µM; actives 0.26% (n = 360,000); AID 651572;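 active = inhibition above a per-plate limit, mean inhibition of low control wells plus 3 SD, cut at about 25% in these data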;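 note: 0% = DMSO wells with enzyme and 100% = wells lacking Arfgap1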
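Assay system: Rat Arfgap1 GAP domain (His6, aa 1-136), purified enzyme | Buffer or medium: HEPES 25 mM pH 7.5, NaCl 150 mM, MgCl2, DTT | Schedule: GTP hydrolysis reaction 2 h at 25 °C | Signal: FP of antibody-bound GDP Alexa 633 tracer, ex 620/em 688 nm | Measure: Percent inhibition of Arfgap1-stimulated GTP hydrolysis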
Active calls of the source: *; u = inconclusive; x = not tested or not shown. In the library only some 2.3% were active in any assay of this set; here they are far more common.

SMILES	SKKanGAS inh	sPLA2-III inh	ASAP1 inh	Calb FLC	ARFGAP1 inhibitor
CCC(=C(c1ccccc1)c1ccc(OCCN(C)C)cc1)c1ccccc1	x	15.4	3.4	x	-10.7
CN1c2ccccc2N(C)C1(C)c1ccccc1	7.3	-6.9	-4.1	122.1*	6.1
CC(=O)OCCNc1cc(Sc2nc3ccccc3[nH]2)c2nonc2c1[N+](=O)[O-]	53.0*	6.1	4.0	-0.3	4.3
Nc1cc(-c2ccc(OC(F)(F)F)cc2)nn1-c1ccc(Cl)c(Cl)c1	66.9*	9.3	6.8	3.1	22.7
COC(=O)c1c(NC(=O)CSc2ncnc3c2cnn3-c2ccccc2Cl)sc2c1CCCC2	-3.4	0.4	11.1	-1.4	3.8
C/C(=N\Nc1ccc([N+](=O)[O-])cc1)c1ccc(C#N)cc1	0.7	4.6	12.8	-8.2	3.2
CNC(=S)N1CCN(c2c(F)cc3c(=O)c(C(=O)O)cn(C4CC4)c3c2OC)CC1C (stereo unspecified)	104.1*	4.5	-11.9	-9.4	-4.9
CCc1cc2c(nc1CC)CCCN2S(=O)(=O)c1cccs1	x	-0.1	12.8	x	13.3
COc1ccc(-c2cc3nc(-c4ccccc4)cc(N4CCCC(O)C4)n3n2)cc1 (stereo unspecified)	53.6*	4.7	6.5	-10.4	14.9
COc1ccc(NC(=O)CN(C)CC(=O)Nc2cccc(C(C)=O)c2)cc1	-4.5	-3.1	7.2	-1.6	1.5
Oc1cccc(/C=C/c2ccc3cccc(O)c3n2)c1	57.4*	-35.3	21.3	-1.4	11.0
Cc1oc(-c2ccccc2)nc1Cn1cccc1C1=NC(c2ccccc2)CO1 (stereo unspecified)	69.0*	-12.0	-11.1	2.4	5.4
O=C(Nc1nc(-c2ccccc2)c(-c2ccccc2)o1)c1ccc(F)cc1	100.6*	3.0	-8.2	-0.6	3.2
CCc1nc2c3cnn(-c4cc(Cl)ccc4C)c3ncn2n1	53.1*	-1.5	0.6	-28.7	8.2
Cc1ccc(-n2c3nc(=O)[nH]c(=O)c-3cc3cc([N+](=O)[O-])ccc32)cc1	-0.5	28.1*	9.3	-2.1	-1.1
CC1=NN(C(N)=S)C(=O)C1N=Nc1c(Br)cc(Br)cc1Br (stereo unspecified)	66.3*	-0.2	5.5	63.1	0.3
C=CCNC(=O)CN(C(=O)Cc1ccc(Cl)cc1)c1cccc(Br)c1	x	-1.8	x	x	x
C[C@H]1COc2cccc(N3CCSCC3)c2S(=O)(=O)N1C	x	5.4	x	x	x
O=C(Nc1nc2ccccc2[nH]1)c1ccc(Br)o1	3.6	34.6*	2.9	-11.3	-8.9
O=C(N/N=C/c1ccccn1)c1ccc(Cl)c(Cl)c1	52.8*	2.1	-0.3	-15.5	-0.2
CCCCCCCCOC(=O)c1c(CSC(=N)N)n(C)c2cc(Br)c(OC(C)=O)cc12	74.9*	15.6	9.7	14.8	3.0
O=[N+]([O-])c1cc(Cl)c2cccnc2c1O	83.4*	6.4	1.4	101.6*	2.9
C[C@@H]1COc2cc(Br)ccc2S(=O)(=O)N1Cc1cn(Cc2ccc(C(F)(F)F)cc2)nn1	x	0.5	x	x	x
CCCCNC(=O)c1cn(CC(C)C)c(=O)c2c1c1ccccc1n2C	53.8*	0.7	-7.9	-2.9	7.2
CCOC(=O)CSc1ccc(C(=O)N2CCN(C)CC2)cc1[N+](=O)[O-]	2.6	3.2	-18.8	102.0*	-11.9
SMILES	SKKanGAS inh	sPLA2-III inh	ASAP1 inh	Calb FLC	ARFGAP1 inhibitor
Brc1ccc(-c2nn3c(-c4ccccc4)nnc3s2)o1	x	1.6	x	x	x
Cc1ccc(-n2c(C)nn(Cc3ccc([N+](=O)[O-])cc3)c2=O)cc1	-1.8	-2.4	-3.3	0.4	-12.1
O=[N+]([O-])c1cc(C(F)(F)F)ccc1NCCNC(=S)Nc1ccc(Cl)cc1	73.0*	3.9	11.0	-15.2	6.3
COc1cc(C(C[N+](=O)[O-])c2c(N)n(C)c(=O)n(C)c2=O)ccc1O (stereo unspecified)	1.3	2.8	8.8	2.4	12.7
NNC(=S)Nc1ccc(C(F)(F)F)cc1Cl	60.5*	12.9	-2.8	-1.3	0.8
Cc1n[nH]c(C)c1CCOc1ccc(C(C)C)cc1	96.5*	-5.9	11.1	32.0	-11.2
Cc1ccc(C(=O)Nc2nnc(-c3ccco3)o2)cc1	12.7	-0.5	-2.9	0.1	-3.8
Nc1ccc(S(=O)(=O)NNC(=O)C(=O)NNc2ccccc2)cc1	0.5	-0.4	0.0	105.7*	1.5
